Source: article PMC10975593 (ACS Omega, 2024)

Tests used:
[1] = test system: MDA-MB-435; experiment: NCI 60-cell line screen; type: cell-based, human
[2] = test system: HOP-62; experiment: NCI 60-cell line screen; type: cell-based, human
[3] = test system: OVCAR-4; experiment: NCI 60-cell line screen; type: cell-based, human
[4] = test system: U251; experiment: NCI 60-cell line screen; type: cell-based, human
Method in brief: (§1)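 Test compounds were submitted to the National Cancer Institute and run under NCI's standard 60-cell-line protocols. Read-outs were taken from percent-growth versus log-concentration curves.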

[5] = test system: UACC-62; experiment: NCI 60-cell line screen; type: cell-based, human
Method in brief: as §1

[6] = test system: SK-MEL-5; experiment: NCI 60-cell line screen; type: cell-based, human
Method in brief: as §1

[7] = test system: MOLT-4; experiment: NCI 60-cell line screen; type: cell-based, human
[8] = test system: TK-10; experiment: NCI 60-cell line screen; type: cell-based, human
Method in brief: as §1

[9] = test system: HOP-92; experiment: NCI 60-cell line screen; type: cell-based, human
[10] = test system: SNB-19; experiment: NCI 60-cell line screen; type: cell-based, human
Method in brief: as §1

[11] = test system: SF-295; experiment: NCI 60-cell line screen; type: cell-based, human
Method in brief: as §1

[12] = test system: SNB-75; experiment: NCI 60-cell line screen; type: cell-based, human
Method in brief: as §1

[13] = test system: SF-268; experiment: NCI 60-cell line screen; type: cell-based, human
Method in brief: as §1

[14] = test system: UO-31; experiment: NCI 60-cell line screen; type: cell-based, human
Method in brief: as §1

[15] = test system: LOX IMVI; experiment: NCI 60-cell line screen; type: cell-based, human
[16] = test system: CCRF-CEM; experiment: NCI 60-cell line screen; type: cell-based, human
[17] = test system: SF-539; experiment: NCI 60-cell line screen; type: cell-based, human
Method in brief: as §1

[18] = test system: HCT-116; experiment: NCI 60-cell line screen; type: cell-based, human
[19] = test system: ACHN; experiment: NCI 60-cell line screen; type: cell-based, human
[20] = test system: SK-MEL-28; experiment: NCI 60-cell line screen; type: cell-based, human
Method in brief: as §1

[21] = test system: NCI/ADR-RES; experiment: NCI 60-cell line screen; type: cell-based, human
[22] = test system: HL-60(TB); details: leukemia
[23] = test system: OVCAR-5; experiment: NCI 60-cell line screen; type: cell-based, human
Method in brief: as §1

[24] = test system: HL-60(TB); experiment: cells; details: Homo sapiens
[25] = test system: M14; experiment: NCI 60-cell line screen; type: cell-based, human

**Q.** Which results are given for `O=C(CN1CCN(CC(=O)Nc2nc3ccccc3s2)CC1)Nc1ccc([N+](=O)[O-])cc1` [OMS14, N-(benzo[d]thiazol-2-yl)-2-(4-(2-((4-nitrophenyl)amino)-2-oxoethyl)piperazin-1-yl)acetamide]?
**A.** GI50 ([1]; Homo sapiens, MDA-MB-435): 1.8 µM; IC50 ([1]; Homo sapiens, MDA-MB-435): 3 µM; CC50 ([1]; Homo sapiens, MDA-MB-435, read-out: LC50): 15.1 µM; TGI ([1]; MDA-MB-435, melanoma): 4.6 µM; TGI ([2]; HOP-62, non-small cell lung cancer): 3.7 µM; GI50 ([2]; Homo sapiens, HOP-62): 1.7 µM; IC50 ([2]; Homo sapiens, HOP-62): 3.2 µM; CC50 ([2]; Homo sapiens, HOP-62, read-out: LC50): 8.3 µM; GI50 ([3]; Homo sapiens, OVCAR-4): 2.4 µM; IC50 ([3]; Homo sapiens, OVCAR-4): 5.2 µM; CC50 ([3]; Homo sapiens, OVCAR-4, read-out: LC50): 75.9 µM; TGI ([3]; OVCAR-4, ovarian cancer): 8.3 µM; GI50 ([4]; Homo sapiens, U-251): 2.6 µM; IC50 ([4]; Homo sapiens, U-251): 3.5 µM; CC50 ([4]; Homo sapiens, U-251, read-out: LC50): 50.1 µM; TGI ([4]; U251, CNS cancer): 11.0 µM; GI50 ([5]; Homo sapiens, UACC-62): 1.7 µM; IC50 ([5]; Homo sapiens, UACC-62): 3.1 µM; CC50 ([5]; Homo sapiens, UACC-62, read-out: LC50): 6.9 µM; TGI ([5]; UACC-62, melanoma): 3.5 µM; GI50 ([6]; Homo sapiens, SK-MEL-5): 1.7 µM; IC50 ([6]; Homo sapiens, SK-MEL-5): 3.2 µM; CC50 ([6]; Homo sapiens, SK-MEL-5, read-out: LC50): 6.3 µM; TGI ([6]; SK-MEL-5, melanoma): 3.3 µM; GI50 ([7]; Homo sapiens, MOLT-4): 1.1 µM; IC50 ([7]; Homo sapiens, MOLT-4): 2.5 µM; CC50 ([7]; Homo sapiens, MOLT-4, read-out: LC50): > 100 µM; TGI ([7]; MOLT-4, leukemia): 9.5 µM; GI50 ([8]; Homo sapiens, TK-10): 2.2 µM; IC50 ([8]; Homo sapiens, TK-10): 6.2 µM; CC50 ([8]; Homo sapiens, TK-10, read-out: LC50): > 100 µM; TGI ([8]; TK-10, renal cancer): 7.1 µM; TGI ([9]; HOP-92, non-small cell lung cancer): 8.3 µM; GI50 ([9]; Homo sapiens, HOP-92): 2.3 µM; IC50 ([9]; Homo sapiens, HOP-92): 9.1 µM; CC50 ([9]; Homo sapiens, HOP-92, read-out: LC50): 89.1 µM; GI50 ([10]; Homo sapiens, SNB-19): 2.8 µM; IC50 ([10]; Homo sapiens, SNB-19): 4.9 µM; CC50 ([10]; Homo sapiens, SNB-19, read-out: LC50): > 100 µM; TGI ([10]; SNB-19, CNS cancer): 12.3 µM; GI50 ([11]; Homo sapiens, SF-295): 2.2 µM; IC50 ([11]; Homo sapiens, SF-295): 3.7 µM; CC50 ([11]; Homo sapiens, SF-295, read-out: LC50): 28.8 µM; TGI ([11]; SF-295, CNS cancer): 7.1 µM; GI50 ([12]; Homo sapiens, SNB-75): 2 µM; IC50 ([12]; Homo sapiens, SNB-75): 6.6 µM; CC50 ([12]; Homo sapiens, SNB-75, read-out: LC50): 24 µM; TGI ([12]; SNB-75, CNS cancer): 6.0 µM; GI50 ([13]; Homo sapiens, SF-268): 2.2 µM; IC50 ([13]; Homo sapiens, SF-268): 4.6 µM; CC50 ([13]; Homo sapiens, SF-268, read-out: LC50): 43.7 µM; TGI ([13]; SF-268, CNS cancer): 7.1 µM; GI50 ([14]; Homo sapiens, UO-31): 1.3 µM; IC50 ([14]; Homo sapiens, UO-31): 2.5 µM; CC50 ([14]; Homo sapiens, UO-31, read-out: LC50): 8.5 µM; TGI ([14]; UO-31, renal cancer): 3.3 µM; GI50 ([15]; Homo sapiens): 1.6 µM; IC50 ([15]; Homo sapiens): 2.8 µM; CC50 ([15]; Homo sapiens, read-out: LC50): 6.2 µM; TGI ([15]; melanoma): 3.2 µM; GI50 ([16]; Homo sapiens): 2.5 µM; IC50 ([16]; Homo sapiens): 4 µM; CC50 ([16]; Homo sapiens, read-out: LC50): > 100 µM; TGI ([16]; leukemia): 17.4 µM; GI50 ([17]; Homo sapiens, SF-539): 2 µM; IC50 ([17]; Homo sapiens, SF-539): 4.3 µM; CC50 ([17]; Homo sapiens, SF-539, read-out: LC50): 20 µM; TGI ([17]; SF-539, CNS cancer): 5.5 µM; TGI ([18]; HCT-116, colon cancer): 10.5 µM; GI50 ([18]; Homo sapiens, HCT-116): 0.7 µM; IC50 ([18]; Homo sapiens, HCT-116): 0.8 µM; CC50 ([18]; Homo sapiens, HCT-116, read-out: LC50): 52.5 µM; GI50 ([19]; Homo sapiens): 1.1 µM; IC50 ([19]; Homo sapiens): 2.1 µM; CC50 ([19]; Homo sapiens, read-out: LC50): 22.9 µM; TGI ([19]; renal cancer): 4.4 µM; GI50 ([20]; Homo sapiens, SK-MEL-28): 2.1 µM; IC50 ([20]; Homo sapiens, SK-MEL-28): 4 µM; CC50 ([20]; Homo sapiens, SK-MEL-28, read-out: LC50): 23.4 µM; TGI ([20]; SK-MEL-28, melanoma): 6.2 µM; GI50 ([21]; Homo sapiens): 1.3 µM; IC50 ([21]; Homo sapiens): 2.4 µM; CC50 ([21]; Homo sapiens, read-out: LC50): 7.8 µM; TGI ([21]; ovarian cancer): 3.2 µM; TGI [22]: 7.6 µM; GI50 ([23]; Homo sapiens, OVCAR-5): 1.5 µM; IC50 ([23]; Homo sapiens, OVCAR-5): 3.2 µM; CC50 ([23]; Homo sapiens, OVCAR-5, read-out: LC50): 57.5 µM; TGI ([23]; OVCAR-5, ovarian cancer): 4.8 µM; GI50 ([24]; HL-60): 2.5 µM; IC50 ([24]; HL-60): 4.4 µM; CC50 ([24]; HL-60, read-out: LC50): 81.3 µM; GI50 ([25]; Homo sapiens, M14): 1.7 µM; IC50 ([25]; Homo sapiens, M14): 3 µM; CC50 ([25]; Homo sapiens, M14, read-out: LC50): 8.3 µM; TGI ([25]; M14, melanoma): 3.8 µM
